{"source": "paper PMC4535313", "about": "(Bioorganic & medicinal chemistry letters, 2014)", "key": {"PLD1": {"target": "T1, PLD1 (Homo sapiens, UniProt Q13393)", "T1 sequence (Q13393 1-1074)": "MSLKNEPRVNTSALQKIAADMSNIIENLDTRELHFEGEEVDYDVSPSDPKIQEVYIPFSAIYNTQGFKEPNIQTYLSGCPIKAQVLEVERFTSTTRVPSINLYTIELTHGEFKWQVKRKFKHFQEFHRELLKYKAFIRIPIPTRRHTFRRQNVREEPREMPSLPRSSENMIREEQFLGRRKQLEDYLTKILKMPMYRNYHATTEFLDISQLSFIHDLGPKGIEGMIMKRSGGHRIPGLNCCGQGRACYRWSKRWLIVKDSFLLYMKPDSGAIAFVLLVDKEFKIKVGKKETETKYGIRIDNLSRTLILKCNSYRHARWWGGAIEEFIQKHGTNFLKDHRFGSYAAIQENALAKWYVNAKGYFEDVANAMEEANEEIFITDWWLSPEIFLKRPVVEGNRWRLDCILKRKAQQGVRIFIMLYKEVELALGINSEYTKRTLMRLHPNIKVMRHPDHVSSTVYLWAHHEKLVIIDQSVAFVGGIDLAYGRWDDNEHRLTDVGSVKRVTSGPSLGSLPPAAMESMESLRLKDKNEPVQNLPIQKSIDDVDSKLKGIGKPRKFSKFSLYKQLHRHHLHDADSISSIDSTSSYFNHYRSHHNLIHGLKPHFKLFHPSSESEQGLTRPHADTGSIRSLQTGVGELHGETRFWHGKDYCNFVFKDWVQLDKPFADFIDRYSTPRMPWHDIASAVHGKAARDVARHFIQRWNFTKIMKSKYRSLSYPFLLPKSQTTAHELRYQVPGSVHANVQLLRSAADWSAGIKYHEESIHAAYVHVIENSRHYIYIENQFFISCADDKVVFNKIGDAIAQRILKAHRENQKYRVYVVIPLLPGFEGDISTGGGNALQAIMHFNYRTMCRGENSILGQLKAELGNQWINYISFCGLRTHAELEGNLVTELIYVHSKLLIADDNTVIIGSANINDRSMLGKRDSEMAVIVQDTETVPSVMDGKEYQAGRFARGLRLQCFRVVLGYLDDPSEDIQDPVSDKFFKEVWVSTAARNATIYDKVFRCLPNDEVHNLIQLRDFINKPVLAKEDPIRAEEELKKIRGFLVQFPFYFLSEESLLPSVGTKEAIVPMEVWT", "experiment": "Cellular PLD1 assay with Calu-1 cells", "format": "cell-based", "outline": "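Calu-1 cells used for cell-based PLD1 inhibition readout. Each IC50 determined in triplicate.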"}, "PLD2": {"target": "PLD2 (Homo sapiens, UniProt O14939)", "sequence (O14939 whole entry, species assumed)": "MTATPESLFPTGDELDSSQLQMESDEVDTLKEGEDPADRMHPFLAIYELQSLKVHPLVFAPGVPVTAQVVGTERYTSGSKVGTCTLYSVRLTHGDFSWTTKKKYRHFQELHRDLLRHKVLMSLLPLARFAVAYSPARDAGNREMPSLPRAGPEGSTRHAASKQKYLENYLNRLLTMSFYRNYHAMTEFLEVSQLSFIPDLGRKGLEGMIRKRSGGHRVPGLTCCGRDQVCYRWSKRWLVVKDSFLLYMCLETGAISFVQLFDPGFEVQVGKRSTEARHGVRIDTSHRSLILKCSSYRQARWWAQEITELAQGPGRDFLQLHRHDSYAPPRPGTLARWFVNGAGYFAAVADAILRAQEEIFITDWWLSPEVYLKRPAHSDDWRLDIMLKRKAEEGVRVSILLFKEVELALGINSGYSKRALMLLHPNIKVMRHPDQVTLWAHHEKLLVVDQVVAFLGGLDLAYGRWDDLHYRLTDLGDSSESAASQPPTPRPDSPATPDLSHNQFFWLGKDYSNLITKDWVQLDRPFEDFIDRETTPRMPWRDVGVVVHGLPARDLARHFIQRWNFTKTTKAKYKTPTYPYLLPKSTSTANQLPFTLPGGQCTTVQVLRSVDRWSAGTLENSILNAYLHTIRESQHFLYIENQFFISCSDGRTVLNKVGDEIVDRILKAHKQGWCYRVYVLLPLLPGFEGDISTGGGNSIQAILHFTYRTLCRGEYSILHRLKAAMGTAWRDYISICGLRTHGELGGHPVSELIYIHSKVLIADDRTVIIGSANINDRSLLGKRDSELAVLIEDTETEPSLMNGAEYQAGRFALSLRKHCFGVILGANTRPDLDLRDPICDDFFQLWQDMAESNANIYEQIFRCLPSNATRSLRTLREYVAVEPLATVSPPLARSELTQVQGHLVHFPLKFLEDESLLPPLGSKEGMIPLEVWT", "details": "recently reported inhibitors, Fig. 1; cited from earlier work"}, "[1]": {"experiment": "Metabolic stability in rat microsomes", "format": "in vitro ADME"}}, "data": [{"smiles": "CC(CNC(=O)c1ccc(F)c(F)c1)N1CCC2(CC1)C(=O)NCN2c1ccccc1", "note": "(stereo not drawn) [8f]", "values": [{"measurement": "IC50", "setting": "PLD1", "result": "~1000", "unit": "nM"}]}, {"smiles": "O=C(NCCN1CCC2(CC1)C(=O)NCN2c1cccc(F)c1)c1ccc(F)c(F)c1", "note": "[compound 4]", "values": [{"measurement": "fold PLD2 selective", "setting": "PLD2", "result": 53, "unit": "fold"}]}, {"smiles": "CC1CC(n2c(=O)[nH]c3ccccc32)CCN1CCNC(=O)c1ccc(F)cc1", "note": "(stereo not drawn) [compound 9]", "values": [{"measurement": "Clhep", "setting": "[1]", "result": 70, "unit": "mL/min/kg"}]}]}
